Measurements: PubChem BioAssay
Inconclusive results are not listed.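 The calls were made as follows, unless noted: active = cell viability at or below a set limit in both duplicate runs, the limit being the all-compound median minus 4 SD (cut at about 23% in these data, passing the limit was not always enough); inconclusive = no clear call, values can overlap the other calls; inactive = the rest.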

Columns and labels:
[1] = S. cerevisiae growth inhibition in permissive medium (OD615), pilot counter-assay for S. cerevisiae lifespan shortening project, permissive growth control (AID 705;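 active = growth inhibition above 25% in both replicates, a cutoff set 3 SD above the mean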); settings: OD615, 24 h, at 10 µM, hits give high values
How it was run: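 System: S. cerevisiae with engineered DeaD lifespan system / Measured by: absorbance (optical density) at 615 nm / Read-out: reduction in yeast growth (OD615) / Times: 4 h cell pre-growth, 24 h exposure at 30 °C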

[2] = S. cerevisiae growth inhibition in restrictive medium, OD615, pilot screen, restrictive growth control, yeast lifespan reduction project (AID 706;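 active = growth inhibition above a set limit, 3 SD over mean compound inhibition, in both replicates, cut at about 43% in these data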;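 also: modified DeaD lifespan yeast strain shifted to restrictive glucose medium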); settings: OD615, 48 h, at 10 µM, hits give high values
How it was run: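 System: Engineered S. cerevisiae DeaD strain | Buffer or medium: Glucose-based CSMM-D restrictive medium | Schedule: 4 h pre-incubation, 48 h exposure at 30 °C | Technique: Optical density at 615 nm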

[3] = doxorubicin toxicity protection in MRP-1 cells – H69AR cells, CellTiter-Glo, duplicate, MRP-1 activator project, pilot screen (AID 807;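 active = viability increase at or above a cutoff of the median across tested compounds plus 3 SD, cut at about 8.5% in these data, passing the limit was not always enough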;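 also: compound pretreatment 18-22 h then 72 h combined with doxorubicin; 0% = doxorubicin alone and 100% = vehicle without doxorubicin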); settings: H69AR viability with doxorubicin, CellTiter-Glo luminescence; at 10 µM; hits give high values
[4] = viability of HCT116 without oncogenic beta-catenin – human colon tumor cells, pilot screen (AID 823); settings: HCT116 beta-catenin knockout viability, CellTiter-Glo, 60 h; at 10 µM; hits give low values;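 also: 0% = wells killed by 20 µM Hyamine and 100% = untreated DMSO cell wells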
[5] = viability of PTEN-null HCT116 cells – cell-based, HCT116 clonal line, CellTiter-Glo, pilot screen (AID 824;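 active = viability at or below 27.92% in each of two runs, the all-compound median minus 4 SD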;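 also: 0% = 20 µM Hyamine control and 100% = vehicle cell control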); settings: HCT116 PTEN-deleted viability, 60 h, at 10 µM, hits give low values
[6] = RAM pathway blockade in budding yeast – dse1pr::URA3 reporter, 5-FOA selection, pilot screen (AID 869;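 active = inhibition over a set limit, the all-compound mean plus 3 SD, in both replicate runs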;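 also: 0% = DMSO wells with no growth and 100% = 10 µM 1-NA-PP1 with full growth; RAM network block rescues cells from 5-FOA so hits raise OD615 growth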); settings: S. cerevisiae dse1pr::URA3 5-FOA growth, OD615, 2 d; at 10 µM; hits give high values; strain carries analog-sensitive mutant Cbk1 kinase
[7] = RAM signaling pathway blockade in yeast – S. cerevisiae, Pdr1DBD-CYC8 efflux-inhibited sensitized strain, primary screen (AID 1298;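 active = RAM network inhibition above 8.4% in each of two replicates, 3 SD over the compound average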;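 also: 0% = DMSO untreated cells without growth and 100% = 10 µM 1-NA-PP1 full growth; higher means more yeast growth rescued from 5-FOA killing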); settings: S. cerevisiae cbk1-as DSE1-URA3 strain, 5-FOA growth OD615, 2 d; at 50 µM; hits give high values

COc1ccc(C)c2sc(=NC(=O)C(C)C)n(C)c12
inactive: growth inhibition [1] -6.53% | growth inhibition [2] 2.31% | viability increase [3] -3.89% | viability [4] 90% | viability [5] 92.4% | inhibition [6] 3.1% | RAM network inhibition [7] 6.3%

COc1cccc2c(=O)n(CC(=O)N3CCN(c4ccccc4)CC3)ccc12
inactive: growth inhibition [1] -7.37% | growth inhibition [2] -7.01% | viability increase [3] -0.94% | viability [4] 99.7% | viability [5] 98.1% | inhibition [6] 1.39% | RAM network inhibition [7] 4.22%

O=C(O)c1ccc(N2CCCCCC2)c(N2C(=O)c3ccccc3C2=O)c1
inactive: growth inhibition [1] -18% | growth inhibition [2] 4.7% | viability increase [3] -0.78% | viability [4] 108% | viability [5] 98.2% | inhibition [6] 0.945% | RAM network inhibition [7] 3.42%

Cc1csc2nc(CNS(=O)(=O)c3ccc4c(c3)OCCO4)cn12
inactive: growth inhibition [1] 4.07% | growth inhibition [2] -5.18% | viability increase [3] -1.85% | viability [4] 91.9% | viability [5] 85.7% | inhibition [6] 3.93% | RAM network inhibition [7] 2.03%

CCN(CC)CCNC(=O)c1cc2c(=O)n(C)c3ccccc3c2n1C
inactive: growth inhibition [1] -4.52% | growth inhibition [2] -6.67% | viability increase [3] -4.8% | viability [4] 49.8% | viability [5] 51.4% | inhibition [6] 1.88% | RAM network inhibition [7] 0.31%

CC1(C)CC(=O)C(C=NC2CCCCC2)=C(O)C1
inactive: growth inhibition [1] 0.43% | growth inhibition [2] -1.72% | viability increase [3] -1.23% | viability [4] 98.7% | viability [5] 94.8% | inhibition [6] 1.33% | RAM network inhibition [7] -1.28%

CCOC(=O)C1=C(C)S/C(=C\N(C)C)C1=O
inactive: growth inhibition [1] -8.63% | growth inhibition [2] -1.29% | viability increase [3] -0.78% | viability [4] 98.6% | viability [5] 90.3% | inhibition [6] -0.055% | RAM network inhibition [7] -2.3%

O=C1C(C=NCCN2CCOCC2)=C(O)c2ccccc21
inactive: growth inhibition [1] -15.9% | growth inhibition [2] -26.8% | viability increase [3] -1.88% | viability [4] 100% | viability [5] 92.4% | inhibition [6] 2.4% | RAM network inhibition [7] 3.56%

Cc1ccc(SCCNC(=O)C(CO)(CO)CO)cc1
inactive: growth inhibition [1] 2.57% | growth inhibition [2] -1.61% | viability increase [3] -0.51% | viability [4] 101% | viability [5] 98.7% | inhibition [6] 0.935% | RAM network inhibition [7] 0.52%

CCOC(=O)c1cc(-c2ccc(C)o2)nn1CCC#N
inactive: growth inhibition [1] -6.98% | growth inhibition [2] 4.24% | viability increase [3] 0.21% | viability [4] 101% | viability [5] 102% | inhibition [6] 0.86% | RAM network inhibition [7] 3.69%

c1cc(-c2nnc3n2CCC3)[nH]n1
inactive: growth inhibition [1] 1.95% | growth inhibition [2] -0.075% | viability increase [3] -2.22% | viability [4] 95.9% | viability [5] 104% | inhibition [6] 1.51% | RAM network inhibition [7] 2.34%

CCCCN(C(=O)NC(=O)Nc1nc2ccc(OC)cc2s1)S(C)(=O)=O
inactive: growth inhibition [1] -2.28% | growth inhibition [2] -3.95% | viability increase [3] -0.44% | viability [4] 92.6% | viability [5] 103% | inhibition [6] -0.04% | RAM network inhibition [7] 1.09%

Cc1cc(C)cc(OCC(=O)Nc2cccc(-c3nc4ncccc4o3)c2)c1
inactive: growth inhibition [1] -7.77% | growth inhibition [2] -1.93% | viability increase [3] -1.93% | viability [4] 65.4% | viability [5] 59.7% | inhibition [6] 3.17% | RAM network inhibition [7] 6.74%

CCOC(=O)c1ccc(N2C(=O)CC(C3CCCO3)C2=O)cc1 (stereo not given)
inactive: growth inhibition [1] 4.47% | growth inhibition [2] 1.21% | viability increase [3] -2.28% | viability [4] 101% | viability [5] 94.3% | inhibition [6] 0.84% | RAM network inhibition [7] 2.15%

O=C(CSc1oc(-c2ccco2)nc1S(=O)(=O)c1ccc(Cl)cc1)NCC1CCCO1 (stereo not given)
inactive: growth inhibition [1] 1.39% | growth inhibition [2] 2.77% | viability increase [3] -1.13% | viability [4] 96.9% | viability [5] 95.1% | inhibition [6] -0.09% | RAM network inhibition [7] 1.57%
